# Calls of active or inactive are those of the source. The calls are words filed in the database; no cut-off is given here.
# Columns and labels:
# [1] = test system: Mycobacterium tuberculosis; test: Antimycobacterial activity against drug-resistant Mycobacterium tuberculosis isolate MDR2 assessed as inhibition of mycobacterial growth incubated for 9 days; type: functional
# In short: (§1)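 MIC by HT-SPOTi on Middlebrook 7H10 agar with 0.05% (v/v) glycerol and 10% (v/v) OADC in 96-well format. Compounds dissolved at 50 mg/mL (stock), two-fold serial dilutions, final 500-0.5 µg/mL. Each well spotted with 2 µL early-to-midlog culture (2x10^3 CFU), incubated at 37 °C until distinct spots in control wells. DMSO-only and isoniazid controls; triplicate.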
# [2] = test system: Mycobacterium tuberculosis variant bovis BCG; test: Antimycobacterial activity against Mycobacterium bovis BCG Pasteur ATCC 35734 assessed as inhibition of mycobacterial growth incubated for 24 hrs by MABA method; type: functional; settings: Pasteur ATCC 35734, 24 h
# [3] = test system: Mycobacterium tuberculosis; test: Antimycobacterial activity against drug-resistant Mycobacterium tuberculosis isolate MDR1 assessed as inhibition of mycobacterial growth incubated for 9 days; type: functional; in short: as §1
# [4] = test system: Mycobacterium tuberculosis; test: Antimycobacterial activity against drug-resistant Mycobacterium tuberculosis isolate MDR1 assessed as inhibition of mycobacterial growth at 500 ug/ml incubated for 9 days; type: functional, organism-based; in short: as §1
# [5] = test system: Mycobacterium tuberculosis; test: Antimycobacterial activity against drug-resistant Mycobacterium tuberculosis isolate MDR2 assessed as inhibition of mycobacterial growth at 500 ug/ml incubated for 9 days; type: functional, organism-based; in short: as §1
smiles,measurement,setting,value
Cc1cc(CNCc2ccccc2)c(C)n1-c1ccc(F)cc1,MIC,"[1]; isolate MDR2, 216 h",62 µg/mL
same,MIC,[2],13 µg/mL
same,MIC,"[3]; isolate MDR1, 216 h",7.8 µg/mL
Cc1cc(CN2CCN(C3C4CC5CC(C4)CC3C5)CC2)c(C)n1-c1ccc(Cl)cc1 (stereo not given),MIC,"[1]; isolate MDR2, 216 h",16 µg/mL
same,MIC,[2],3.3 µg/mL
same,MIC,"[3]; isolate MDR1, 216 h",7.8 µg/mL
Cc1cc(CNC2C3CC4CC(C3)CC2C4)c(C)n1-c1ccc(Cl)cc1 (stereo not given),MIC,"[1]; isolate MDR2, 216 h",125 µg/mL
same,MIC,[2],2 µg/mL
same,MIC,"[3]; isolate MDR1, 216 h",3.9 µg/mL
Cc1c(CNCc2ccccc2)cc(-c2ccc(Cl)cc2)n1-c1ccc(Cl)cc1,MIC,[2],8 µg/mL
Cc1cc(CNOCc2ccccc2)c(C)n1-c1ccc(F)cc1,MIC,"[1]; isolate MDR2, 216 h",> 125 µg/mL
same,MIC,[2],> 64 µg/mL
same,MIC,"[3]; isolate MDR1, 216 h",62 µg/mL
CC(C)=CCC/C(C)=C/CNCCNC1C2CC3CC(C2)CC1C3 (stereo not given) [SQ109],MIC,[2],2 µg/mL
NNC(=O)c1ccncc1 [ISONIAZID],MIC,"[1]; isolate MDR2, 216 h",25 µg/mL
same,MIC,"[3]; isolate MDR1, 216 h",10 µg/mL
Cc1c(CN2CCN(c3ccccc3)CC2)c(CN2CCN(c3ccccc3)CC2)c(C)n1-c1ccc(Cl)cc1,MIC,"[1]; isolate MDR2, 216 h",> 125 µg/mL
same,MIC,[2],> 64 µg/mL
same,MIC,"[3]; isolate MDR1, 216 h",62 µg/mL
Cc1c(CNC2CCCCC2)cc(-c2ccc(Cl)cc2)n1-c1ccc(Cl)cc1,MIC,[2],4 µg/mL
Cc1cc(/C=N\OCc2ccccc2)c(C)n1-c1ccc(Cl)cc1,MIC,"[1]; isolate MDR2, 216 h",> 125 µg/mL
same,MIC,[2],> 64 µg/mL
same,MIC,"[3]; isolate MDR1, 216 h",> 125 µg/mL
Cc1cc(CN2CCN(C3C[C@@H]4CC[C@H]3C4)CC2)c(C)n1-c1ccc(Cl)cc1 (mixture of isomers),MIC,"[1]; isolate MDR2, 216 h",31 µg/mL
same,MIC,[2],32 µg/mL
same,MIC,"[3]; isolate MDR1, 216 h",3.9 µg/mL
Cc1cc(CN2CCN(c3ccccc3)CC2)c(C)n1-c1ccc(Cl)cc1,MIC,"[1]; isolate MDR2, 216 h",> 125 µg/mL
same,MIC,[2],32 µg/mL
same,MIC,"[3]; isolate MDR1, 216 h",31 µg/mL
Cc1c(CN2CCN(c3ccccc3)CC2)cc(-c2ccc(Cl)cc2)n1-c1ccc(Cl)cc1,MIC,"[1]; isolate MDR2, 216 h",> 125 µg/mL
same,MIC,[2],2 µg/mL
same,MIC,"[3]; isolate MDR1, 216 h",3.9 µg/mL
Cc1cc(CN2CCN(C34CC5CC(CC(C5)C3)C4)CC2)c(C)n1-c1ccc(Cl)cc1,MIC,"[1]; isolate MDR2, 216 h",125 µg/mL
same,MIC,[2],16 µg/mL
same,MIC,"[3]; isolate MDR1, 216 h",125 µg/mL
Cc1cc(CNCCc2ccccc2)c(C)n1-c1ccc(Cl)cc1,MIC,"[1]; isolate MDR2, 216 h",7.8 µg/mL
same,MIC,[2],16 µg/mL
same,MIC,"[3]; isolate MDR1, 216 h",1.9 µg/mL
Cc1cc(CN2CCN(C3CCCCC3)CC2)c(C)n1-c1ccc(Cl)cc1,MIC,"[1]; isolate MDR2, 216 h",62 µg/mL
same,MIC,[2],21 µg/mL
same,MIC,"[3]; isolate MDR1, 216 h",7.8 µg/mL
Cc1c(CN2CCN(C3C4CC5CC(C4)CC3C5)CC2)cc(-c2ccc(Cl)cc2)n1-c1ccc(Cl)cc1 (stereo not given),MIC,"[1]; isolate MDR2, 216 h",125 µg/mL
same,MIC,[2],64 µg/mL
same,MIC,"[3]; isolate MDR1, 216 h",125 µg/mL
Cc1cc(CNCc2ccc(F)cc2)c(C)n1-c1ccc(Cl)cc1,MIC,"[1]; isolate MDR2, 216 h",16 µg/mL
same,growth inhibition (GI),[4],inactive
same,MIC,[2],0.5 µg/mL
same,MIC,[3],inactive
Cc1cc(CNCc2ccccc2)c(C)n1-c1ccc(Cl)cc1,MIC,"[1]; isolate MDR2, 216 h",3.9 µg/mL
same,MIC,[2],0.5 µg/mL
same,MIC,"[3]; isolate MDR1, 216 h",1 µg/mL
Cc1c(CN2CCN(C3CC4CCC3C4)CC2)cc(-c2ccc(Cl)cc2)n1-c1ccc(Cl)cc1 (mixture of isomers),MIC,[2],64 µg/mL
Cc1cc(CNCc2ccc(Cl)cc2)c(C)n1-c1ccc(Cl)cc1,MIC,"[1]; isolate MDR2, 216 h",> 125 µg/mL
same,MIC,[2],8 µg/mL
same,MIC,"[3]; isolate MDR1, 216 h",31 µg/mL
Cc1ccc(CNCc2cc(C)n(-c3ccc(Cl)cc3)c2C)cc1,MIC,"[1]; isolate MDR2, 216 h",7.8 µg/mL
same,MIC,[2],4 µg/mL
same,MIC,"[3]; isolate MDR1, 216 h",3.9 µg/mL
Cc1cc(CNC2CCCCC2)c(C)n1-c1ccc(Cl)cc1,MIC,"[1]; isolate MDR2, 216 h",16 µg/mL
same,MIC,[2],0.4 µg/mL
same,MIC,"[3]; isolate MDR1, 216 h",0.5 µg/mL
Cc1c(CN2CCN(C34CC5CC(CC(C5)C3)C4)CC2)cc(-c2ccc(Cl)cc2)n1-c1ccc(Cl)cc1,MIC,"[1]; isolate MDR2, 216 h",62 µg/mL
same,MIC,[2],2 µg/mL
same,MIC,"[3]; isolate MDR1, 216 h",16 µg/mL
Cc1cc(CN2CCN(C3C4CC5CC(C4)CC3C5)CC2)c(C)n1-c1ccccc1F (stereo not given),MIC,"[1]; isolate MDR2, 216 h",16 µg/mL
same,MIC,[2],1.3 µg/mL
same,MIC,"[3]; isolate MDR1, 216 h",7.8 µg/mL
Cc1c(CN2CCN(C)CC2)cc(-c2ccc(Cl)cc2)n1-c1ccc(Cl)cc1,MIC,"[1]; isolate MDR2, 216 h",16 µg/mL
same,MIC,[2],0.78 µg/mL
same,MIC,"[3]; isolate MDR1, 216 h",3.9 µg/mL
Cc1cc(CNOCc2ccccc2)c(C)n1-c1ccc(Cl)cc1,MIC,[1],inactive
same,growth inhibition (GI),[5],inactive
same,MIC,[2],> 64 µg/mL
same,MIC,"[3]; isolate MDR1, 216 h",125 µg/mL
Cc1cc(CN2CCN(C3C4CC5CC(C4)CC3C5)CC2)c(C)n1-c1ccc(C(C)C)cc1 (stereo not given),MIC,"[1]; isolate MDR2, 216 h",125 µg/mL
same,MIC,[2],4 µg/mL
same,MIC,"[3]; isolate MDR1, 216 h",62 µg/mL
Cc1cccc(-n2c(C)cc(CN3CCN(C4C5CC6CC(C5)CC4C6)CC3)c2C)c1 (stereo not given),MIC,"[1]; isolate MDR2, 216 h",125 µg/mL
same,MIC,[2],62 µg/mL
same,MIC,"[3]; isolate MDR1, 216 h",31 µg/mL

# From ChEMBL document CHEMBL3797154, “Design and Synthesis of 1-((1,5-Bis(4-chlorophenyl)-2-methyl-1H-pyrrol-3-yl)methyl)-4-methylpiperazine (BM212) and N-Adamantan-2-yl-N'-((E)-3,7-dimethylocta-2,6-dienyl)ethane-1,2-diamine (SQ109) Pyrrole Hybrid Derivatives: Discovery of Potent Antitubercular Agents Effective against …” (J Med Chem, 2016)
